Results from different studies.
Lines come from different studies, so protocols differ.
Target: 3-phosphoinositide-dependent protein kinase 1 (PDPK1, Homo sapiens, UniProt O15530)
Sequence (O15530 1-556, as in one of the studies): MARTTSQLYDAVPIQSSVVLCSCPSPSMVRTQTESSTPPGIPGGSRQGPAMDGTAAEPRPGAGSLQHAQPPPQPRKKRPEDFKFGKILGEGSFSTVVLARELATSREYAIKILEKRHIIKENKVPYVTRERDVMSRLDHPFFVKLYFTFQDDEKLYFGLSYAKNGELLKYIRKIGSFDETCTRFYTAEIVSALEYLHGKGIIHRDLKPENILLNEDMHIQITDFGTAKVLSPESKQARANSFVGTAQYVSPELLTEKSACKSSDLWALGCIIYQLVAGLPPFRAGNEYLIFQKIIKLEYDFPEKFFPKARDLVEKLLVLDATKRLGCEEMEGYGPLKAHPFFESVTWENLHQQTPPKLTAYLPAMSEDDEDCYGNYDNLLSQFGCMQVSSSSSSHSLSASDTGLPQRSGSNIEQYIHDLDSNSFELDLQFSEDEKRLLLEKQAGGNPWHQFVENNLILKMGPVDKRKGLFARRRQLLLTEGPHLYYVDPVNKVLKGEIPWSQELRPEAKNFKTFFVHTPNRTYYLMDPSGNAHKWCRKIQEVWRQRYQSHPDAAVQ

With Cc1nn(C)cc1-c1nc2c(N3CCN(Cc4ccc(Cl)cc4)CC3)c(Cl)cnc2[nH]1 the remaining binding was 100% (binding, competition with immobilised ligand; 1 µM).
The inhibition of C#Cc1n[nH]c2c(-c3cn([C@@H](C)c4ccccc4)c(=O)[nH]c3=O)cc(F)cc12 is reported as 4% (enzyme activity, inhibitor; 0.1 µM).
With COc1ncccc1-c1cnn2ccc(N3CCN(C(=O)OC(C)C)CC3)nc12 the remaining binding was 82% (binding, competition with immobilised ligand; 1 µM).
The inhibition of Cn1cc(-c2cc(F)cc(N3CCn4c(cc5c4CCCC5)C3=O)c2CO)cc(Nc2ccc(N3CCN(C4COC4)CC3)cn2)c1=O is reported as 1% (enzyme activity, inhibitor; 0.1 µM).
O=c1[nH]c2ccccc2n1C1CCN(Cc2ccc(-c3[nH]c4cc5ncnc5cc4nc3-c3ccccc3)cc2)CC1 has a remaining signal of 107% (cell-free assay; 0.5 µM).
For Nc1ncc(-c2nc(N3CCOCC3)nc(N3CCOCC3)n2)c(C(F)F)n1, the remaining binding was 83% (binding, competition with immobilised ligand; 10 µM).
The remaining activity of CC(C)(C)c1cc(C=C(C#N)C#N)cc(Br)c1O is reported as 102% (enzyme activity, inhibitor; 0.5 µM).
For C#Cc1n[nH]c2c(-c3cn([C@@H](C)c4ccccn4)c(=O)[nH]c3=O)cc(F)cc12, the inhibition was 4.7% (enzyme activity, inhibitor; 0.1 µM).
For Cn1cncc1[C@@](O)(COc1ccc(C#N)cc1-c1ccc(OC(F)(F)F)cc1)c1ccc(C#N)cc1, the remaining binding was 96% (cell-free assay, competition with immobilised ligand; 1 µM).
